Active and inactive are the calls of the source. No cut-off for these calls is given here.
How the values were obtained:
[1] = Drug uptake in human HN-143 T-EC cells assessed as drug retention at 1600 nM incubated for 24 hrs in presence of 10% fetal bovine by fluorescent microscopy imaging based analysis; format: ADME, cell-based; settings: 1.6 µM
Summary of the method: (§1)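 Cells incubated 24 h in medium with 10% serum and 1600 nM PS, then chased in PS-free medium for up to 72 h with daily medium changes. Cellular PS was measured daily by fluorescence microscopy; net fluorescence intensity per full image frame was quantified in arbitrary units.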

[2] = Solubility of the compound; format: physicochemical
[3] = Drug uptake in human HN-143 T-EC cells assessed as drug retention at 1600 nM incubated for 24 hrs in presence of 10% fetal bovine serum measured after 72 hrs chase period by fluorescent microscopy imaging based analysis; format: ADME, cell-based; settings: 1.6 µM; summary of the method: as §1
[4] = Drug uptake in human FaDu-124 cell membrane assessed as drug internalization at 1600 nM incubated for 30 mins at 37 degC; format: ADME, cell-based; settings: fadu-124, 0.5 h, 1.6 µM
Summary of the method: (§2)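 FaDu-124 cells, 30 min on ice in serum-free DMEM with 1600 nM PS, then cell-associated fluorescence imaged. For diffusion into cells, cultures were then held 30 min at 37°C in fresh serum-free medium and imaged again.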

FaDu-124 = assay: Binding affinity to human FaDu-124 cell membrane surface measured at 1600 nM incubated for 30 mins at 0 degC; format: tissue-based; summary of the method: as §2
HNT1 = assay: Binding affinity to human HNT1 cell plasma membrane with CFSE-labeled HN-87 T-Fb assessed as drug retention at 1600 nM incubated for 24 hrs in presence of 10% fetal bovine serum measured after 24 hrs chase period by fluorescent microscopy; format: cell membranes
Summary of the method: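 HNT1 cells (p 72) co-cultured on collagen-1 with CFSE-stained HN-87 T-Fb fibroblasts (added to 24 h-old tumor cultures, grown 3–7 days to confluence). Treated 24 h with DMEM + 10% FBS and 1600 nM PS, chased 24 h in DMEM + 10% FBS, then fluorescence imaged under identical conditions.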

TEC1-2 = assay: Binding affinity to human TEC1-2 cell plasma membrane assessed as drug retention at 1600 nM incubated for 24 hrs in presence of 10% fetal bovine serum measured after 48 hrs chase period by fluorescent microscopy; format: cell membranes
[5] = Drug uptake in human HN-143-T-EC cells assessed as drug retention in mitochondria measured after 72 hrs chase period by fluorescent microscopy; format: ADME
[6] = Drug uptake in human HN-143-T-EC cells assessed as drug retention in endoplasmic reticulum measured after 72 hrs by fluorescent microscopy; format: ADME, cell-based
[7] = Drug uptake in human HNT1 cells assessed as drug retention at 1600 nM incubated for 24 hrs in presence of 10% fetal bovine serum measured after 24 hrs chase period by fluorescent microscopy; format: ADME, cell-based; settings: hnt1, 24 h, 1.6 µM
HN-143 T-EC = assay: Binding affinity to human HN-143 T-EC cell membrane surface measured at 1600 nM incubated for 30 min; format: tissue-based
[8] = Photoreactivation in human TEC21 cells assessed as STAT3cross-linking in presence of 10% fetal bovine serum under 665 nm light for 9 mins measured after 24 hrs by immune blot analysis; format: cell-based; settings: tec-21, 0.15 h
Summary of the method: (§3)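 TEC-21 cells (p 8) treated 24 h in RPMI + 10% FBS with PS, imaged, chased 48 h in RPMI + 10% FBS, then irradiated 9 min with 665 nm light (6 mW/cm²). Cells were extracted immediately and immunoblotted for STAT3 crosslinking, EGFR and phospho-p38 MAPK.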

[9] = Photoreactivation in human TEC21 cells in presence of 10% fetal bovine serum under 665 nm light for 9 mins measured after 24 hrs by immune blot analysis; format: cell-based; settings: tec-21, 24 h; summary of the method: as §3
[10] = Lipophilicity, logP of the compound; format: physicochemical; settings: octanol/water
[11] = Drug uptake in human HN-T1 cells assessed as drug internalization at 1600 nM incubated for 24 hrs in presence of 10% fetal bovine serum measured after 24 hrs chase period by fluorescent microscopy; format: ADME, cell-based; settings: hnt1, 24 h, 1.6 µM

SMILES	Drug uptake [1]	Drug uptake [3]	Drug uptake [5]	Drug uptake [6]	Activity (FaDu-124)	other results
CCCCC(C)OCc1c(C)c2cc3nc(c4c5[nH]c(cc6nc(cc1[nH]2)C(C)=C6CC)c(C)c5C(=O)C4)[C@@H](CCC(=O)OC)C3C (stereo not given in full)	–	–	–	–	–	Activity (HNT1): inactive; Activity (TEC1-2): inactive
CCCCC(C)OCc1c(C)c2cc3nc(c4c5[nH]c(cc6nc(cc1[nH]2)C(C)=C6CC)c(C)c5C(=O)C4)[C@@H](CCC(=O)O)C3C (stereo not given in full)	Active	Active	–	–	–	Drug uptake [7]: Active; Activity (HN-143 T-EC): Active; Activity [8]: 0.2%; Drug metabolism [9]: Metabolite_Detected
C=Cc1c(C)c2cc3nc(c4c5[nH]c(cc6nc(cc1[nH]2)C(C)=C6CC)c(C)c5C(=O)C4)[C@@H](CCC(=O)O)C3C (stereo not given in full)	–	–	–	–	inactive	–
CCCCc1c(C)c2cc3nc(c4c5[nH]c(cc6nc(cc1[nH]2)C(C)=C6CC)c(C)c5C(=O)C4)[C@@H](CCC(=O)O)C3C (stereo not given in full)	–	–	–	–	–	Drug uptake [11]: Active

Now from value to compound, other results behind:

Drug uptake [1]	Drug uptake [3]	Drug uptake [5]	Drug uptake [6]	SMILES	Activity (FaDu-124)	other results
Not Active	Active	–	–	CCCCCCCCc1c(C)c2cc3nc(c4c5[nH]c(cc6nc(cc1[nH]2)C(C)=C6CC)c(C)c5C(=O)C4)[C@@H](CCC(=O)O)C3C (stereo not given in full)	–	solubility [2]: Soluble
Active	Active	–	–	CCCCCCSC(C)c1c(C)c2cc3nc(c4c5[nH]c(cc6nc(cc1[nH]2)C(C)=C6CC)c(C)c5C(=O)C4)[C@@H](CCC(=O)O)C3C (stereo not given in full)	Active	Drug uptake [4]: Active
–	Active	Active	Active	CCCCOC(CCC)c1c(C)c2cc3nc(c4c5[nH]c(cc6nc(cc1[nH]2)C(C)=C6CC)c(C)c5C(=O)C4)[C@@H](CCC(=O)OC)C3C (stereo not given in full)	–	–
Active	Active	Active	Active	CCCCCCOC(CCC)c1c(C)c2cc3nc(c4c5[nH]c(cc6nc(cc1[nH]2)C(C)=C6CC)c(C)c5C(=O)C4)[C@@H](CCC(=O)O)C3C (stereo not given in full)	–	logP [10]: 6.01
–	Active	Active	Active	CCCCCCOC(C)c1c(C)c2cc3nc(c4c5[nH]c(cc6nc(cc1[nH]2)C(C)=C6CC)c(C)c5C(=O)C4)[C@@H](CCC(=O)OC)C3C (stereo not given in full)	Active	Drug uptake [4]: Active

Source: ChEMBL document CHEMBL5036308, “Chiral Alkyl Groups at Position 3(1') of Pyropheophorbide-a Specify Uptake and Retention by Tumor Cells and Are Essential for Effective Photodynamic Therapy” (J Med Chem, 2021)
